Measured values published in ChEMBL document CHEMBL4689842, “EUbOPEN Chemogenomics Library wave 1” (2021).

Test system: U2OS
Assay: Multiplex assay against U2OS
Assay type: toxicity, cell-based
Details: human
Procedure, shortened: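 Live cells carried four stains from seeding: Hoechst33342, BioTracker Green Microtubule Cytoskeleton Dye, MitoTracker Red and Annexin V Alexa Fluor 680. They were imaged on a CQ1 microscope at 37°C and 5% CO2 after compound addition. Using CellPathfinder machine-learning gating, cells were split into Hoechst high-intensity objects or normal cells, normal cells into healthy, pyknosed or fragmented nuclei, and pyknosed cells into mitotic or apoptotic; tubulin, mitochondrial-mass and membrane-permeability phenotypes are per cents of healthy-nucleus cells.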

[1] = 12 h, 1 µM, compound concentration 1 uM, replicate 1
[2] = 12 h, 1 µM, compound concentration 1 uM, replicate 2
[3] = 12 h, 10 µM, compound concentration 10 uM, replicate 1
[4] = 12 h, 10 µM, compound concentration 10 uM, replicate 2
[5] = 24 h, 1 µM, compound concentration 1 uM, replicate 1
[6] = 24 h, 1 µM, compound concentration 1 uM, replicate 2
[7] = 24 h, 10 µM, compound concentration 10 uM, replicate 1
[8] = 24 h, 10 µM, compound concentration 10 uM, replicate 2
[9] = 48 h, 1 µM, compound concentration 1 uM, replicate 1
[10] = 48 h, 1 µM, compound concentration 1 uM, replicate 2
[11] = 48 h, 10 µM, compound concentration 10 uM, replicate 1
[12] = 48 h, 10 µM, compound concentration 10 uM, replicate 2

CCOC(=O)c1c(C)[nH]c2ccc3c(c12)CN1CCc2cc(OC)ccc2C1O3 (stereo not drawn)
Population Apoptotic (%) [1]: 72%
Population Fragmented Nuclei (%) [1]: 9%
Population Healthy Nuclei (%) [1]: 81%
Population Hoechst High Intensity Objects (%) [1]: 5%
Population Membrane Permeable-Phenotype (%) [1]: 6%
Population Mitochondria Different-Phenotype (%) [1]: 78%
Population Mitotic Cells (%) [1]: 27%
Population Normal (%) [1]: 94%
Population Pyknosed Nuclei (%) [1]: 8%
Population Tubulin-Different-Phenotype (%) [1]: 72%
Total Cell Count [1]: 123
Population Apoptotic (%) [2]: 9%
Population Healthy Nuclei (%) [2]: 76%
Population Hoechst High Intensity Objects (%) [2]: 9%
Population Membrane Permeable-Phenotype (%) [2]: 3%
Population Mitochondria Different-Phenotype (%) [2]: 70%
Population Mitotic Cells (%) [2]: 90%
Population Normal (%) [2]: 90%
Population Pyknosed Nuclei (%) [2]: 14%
Population Tubulin-Different-Phenotype (%) [2]: 62%
Total Cell Count [2]: 65
Population Apoptotic (%) [3]: 73%
Population Fragmented Nuclei (%) [3]: 9%
Population Healthy Nuclei (%) [3]: 68%
Population Hoechst High Intensity Objects (%) [3]: 5%
Population Membrane Permeable-Phenotype (%) [3]: 68%
Population Mitotic Cells (%) [3]: 26%
Population Normal (%) [3]: 94%
Total Cell Count [3]: 135
Population Apoptotic (%) [4]: 80%
Population Fragmented Nuclei (%) [4]: 2%
Population Healthy Nuclei (%) [4]: 75%
Population Hoechst High Intensity Objects (%) [4]: 11%
Population Membrane Permeable-Phenotype (%) [4]: 70%
Population Mitochondria Different-Phenotype (%) [4]: 100%
Population Mitotic Cells (%) [4]: 20%
Population Normal (%) [4]: 88%
Population Pyknosed Nuclei (%) [4]: 22%
Population Tubulin-Different-Phenotype (%) [4]: 100%
Total Cell Count [4]: 84
Population Apoptotic (%) [5]: 41%
Population Fragmented Nuclei (%) [5]: 8%
Population Healthy Nuclei (%) [5]: 79%
Population Hoechst High Intensity Objects (%) [5]: 5%
Population Membrane Permeable-Phenotype (%) [5]: 3%
Population Mitochondria Different-Phenotype (%) [5]: 68%
Population Mitotic Cells (%) [5]: 58%
Population Normal (%) [5]: 94%
Population Pyknosed Nuclei (%) [5]: 12%
Population Tubulin-Different-Phenotype (%) [5]: 40%
Total Cell Count [5]: 127
Population Apoptotic (%) [6]: 8%
Population Fragmented Nuclei (%) [6]: 9%
Population Healthy Nuclei (%) [6]: 75%
Population Membrane Permeable-Phenotype (%) [6]: 1%
Population Mitochondria Different-Phenotype (%) [6]: 58%
Population Mitotic Cells (%) [6]: 91%
Population Pyknosed Nuclei (%) [6]: 14%
Population Tubulin-Different-Phenotype (%) [6]: 35%
Total Cell Count [6]: 65
Population Apoptotic (%) [7]: 90%
Population Fragmented Nuclei (%) [7]: 13%
Population Healthy Nuclei (%) [7]: 49%
Population Hoechst High Intensity Objects (%) [7]: 4%
Population Membrane Permeable-Phenotype (%) [7]: 78%
Population Mitochondria Different-Phenotype (%) [7]: 100%
Population Mitotic Cells (%) [7]: 9%
Population Normal (%) [7]: 95%
Population Pyknosed Nuclei (%) [7]: 37%
Population Tubulin-Different-Phenotype (%) [7]: 100%
Total Cell Count [7]: 143
Population Apoptotic (%) [8]: 89%
Population Fragmented Nuclei (%) [8]: 6%
Population Healthy Nuclei (%) [8]: 52%
Population Hoechst High Intensity Objects (%) [8]: 11%
Population Membrane Permeable-Phenotype (%) [8]: 83%
Population Mitotic Cells (%) [8]: 10%
Population Normal (%) [8]: 88%
Population Pyknosed Nuclei (%) [8]: 41%
Total Cell Count [8]: 87
Population Apoptotic (%) [9]: 44%
Population Fragmented Nuclei (%) [9]: 7%
Population Healthy Nuclei (%) [9]: 83%
Population Hoechst High Intensity Objects (%) [9]: 2%
Population Membrane Permeable-Phenotype (%) [9]: 1%
Population Mitochondria Different-Phenotype (%) [9]: 22%
Population Mitotic Cells (%) [9]: 55%
Population Normal (%) [9]: 97%
Population Pyknosed Nuclei (%) [9]: 9%
Population Tubulin-Different-Phenotype (%) [9]: 13%
Total Cell Count [9]: 115
Population Apoptotic (%) [10]: 41%
Population Fragmented Nuclei (%) [10]: 8%
Population Healthy Nuclei (%) [10]: 81%
Population Hoechst High Intensity Objects (%) [10]: 7%
Population Membrane Permeable-Phenotype (%) [10]: 9%
Population Mitochondria Different-Phenotype (%) [10]: 27%
Population Mitotic Cells (%) [10]: 58%
Population Normal (%) [10]: 92%
Population Pyknosed Nuclei (%) [10]: 10%
Population Tubulin-Different-Phenotype (%) [10]: 19%
Total Cell Count [10]: 67
Population Apoptotic (%) [11]: 100%
Population Fragmented Nuclei (%) [11]: 13%
Population Healthy Nuclei (%) [11]: 50%
Population Hoechst High Intensity Objects (%) [11]: 6%
Population Membrane Permeable-Phenotype (%) [11]: 88%
Population Mitotic Cells (%) [11]: 0%
Population Normal (%) [11]: 93%
Population Pyknosed Nuclei (%) [11]: 35%
Population Tubulin-Different-Phenotype (%) [11]: 100%
Total Cell Count [11]: 196
Population Apoptotic (%) [12]: 84%
Population Fragmented Nuclei (%) [12]: 14%
Population Healthy Nuclei (%) [12]: 45%
Population Hoechst High Intensity Objects (%) [12]: 14%
Population Membrane Permeable-Phenotype (%) [12]: 81%
Population Mitochondria Different-Phenotype (%) [12]: 100%
Population Mitotic Cells (%) [12]: 15%
Population Normal (%) [12]: 85%
Population Pyknosed Nuclei (%) [12]: 39%
Population Tubulin-Different-Phenotype (%) [12]: 95%
Total Cell Count [12]: 121

Cc1ccc2nc(NCCN)c3ncc(C)n3c2c1.O=C(O)C(F)(F)F.O=C(O)C(F)(F)F
Population Apoptotic (%) [1]: 29%
Population Fragmented Nuclei (%) [1]: 6%
Population Healthy Nuclei (%) [1]: 83%
Population Hoechst High Intensity Objects (%) [1]: 1%
Population Membrane Permeable-Phenotype (%) [1]: 6%
Population Mitochondria Different-Phenotype (%) [1]: 17%
Population Mitotic Cells (%) [1]: 70%
Population Normal (%) [1]: 98%
Population Pyknosed Nuclei (%) [1]: 10%
Population Tubulin-Different-Phenotype (%) [1]: 27%
Total Cell Count [1]: 235
Population Apoptotic (%) [2]: 4%
Population Fragmented Nuclei (%) [2]: 8%
Population Healthy Nuclei (%) [2]: 75%
Population Hoechst High Intensity Objects (%) [2]: 13%
Population Mitotic Cells (%) [2]: 95%
Population Normal (%) [2]: 86%
Population Pyknosed Nuclei (%) [2]: 16%
Population Tubulin-Different-Phenotype (%) [2]: 17%
Total Cell Count [2]: 151
Population Apoptotic (%) [3]: 28%
Population Fragmented Nuclei (%) [3]: 17%
Population Healthy Nuclei (%) [3]: 65%
Population Hoechst High Intensity Objects (%) [3]: 8%
Population Membrane Permeable-Phenotype (%) [3]: 17%
Population Mitochondria Different-Phenotype (%) [3]: 11%
Population Mitotic Cells (%) [3]: 71%
Population Normal (%) [3]: 91%
Population Pyknosed Nuclei (%) [3]: 17%
Population Tubulin-Different-Phenotype (%) [3]: 17%
Total Cell Count [3]: 132
Population Apoptotic (%) [4]: 50%
Population Fragmented Nuclei (%) [4]: 27%
Population Healthy Nuclei (%) [4]: 53%
Population Hoechst High Intensity Objects (%) [4]: 12%
Population Membrane Permeable-Phenotype (%) [4]: 15%
Population Mitochondria Different-Phenotype (%) [4]: 13%
Population Mitotic Cells (%) [4]: 50%
Population Normal (%) [4]: 87%
Population Pyknosed Nuclei (%) [4]: 18%
Population Tubulin-Different-Phenotype (%) [4]: 22%
Total Cell Count [4]: 123
Population Apoptotic (%) [5]: 33%
Population Fragmented Nuclei (%) [5]: 2%
Population Healthy Nuclei (%) [5]: 93%
Population Hoechst High Intensity Objects (%) [5]: 1%
Population Membrane Permeable-Phenotype (%) [5]: 7%
Population Mitochondria Different-Phenotype (%) [5]: 19%
Population Mitotic Cells (%) [5]: 66%
Population Normal (%) [5]: 98%
Population Pyknosed Nuclei (%) [5]: 3%
Population Tubulin-Different-Phenotype (%) [5]: 31%
Total Cell Count [5]: 309
Population Apoptotic (%) [6]: 18%
Population Fragmented Nuclei (%) [6]: 6%
Population Healthy Nuclei (%) [6]: 84%
Population Hoechst High Intensity Objects (%) [6]: 8%
Population Mitochondria Different-Phenotype (%) [6]: 32%
Population Mitotic Cells (%) [6]: 81%
Population Normal (%) [6]: 91%
Population Pyknosed Nuclei (%) [6]: 9%
Population Tubulin-Different-Phenotype (%) [6]: 20%
Total Cell Count [6]: 192
Population Apoptotic (%) [7]: 76%
Population Fragmented Nuclei (%) [7]: 27%
Population Healthy Nuclei (%) [7]: 30%
Population Hoechst High Intensity Objects (%) [7]: 8%
Population Membrane Permeable-Phenotype (%) [7]: 32%
Population Mitochondria Different-Phenotype (%) [7]: 26%
Population Mitotic Cells (%) [7]: 23%
Population Normal (%) [7]: 91%
Population Pyknosed Nuclei (%) [7]: 41%
Population Tubulin-Different-Phenotype (%) [7]: 32%
Total Cell Count [7]: 123
Population Apoptotic (%) [8]: 61%
Population Fragmented Nuclei (%) [8]: 29%
Population Healthy Nuclei (%) [8]: 36%
Population Hoechst High Intensity Objects (%) [8]: 14%
Population Membrane Permeable-Phenotype (%) [8]: 24%
Population Mitochondria Different-Phenotype (%) [8]: 42%
Population Mitotic Cells (%) [8]: 38%
Population Normal (%) [8]: 85%
Population Pyknosed Nuclei (%) [8]: 34%
Population Tubulin-Different-Phenotype (%) [8]: 30%
Total Cell Count [8]: 106
